Screens: PubChem BioAssay, several laboratories
PREPL inh: human PREPL enzyme inhibition; recombinant PREPL, fluorescence polarization activity-based probe; inhibition, % at 5.96 µM; 0.68% of 320,000 active; in the data active means inhibition above about 43%
CHOP inhibitor: blocks CHOP induction under ER stress; inhibition, % at 10 µM; AID 2732; 3.8% of 220,000 active; CHO-K1 CHOP-promoter luciferase, tunicamycin-induced, 15-18 h;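 active means compounds that reduced the stress-induced luciferase reporter signal by more than about 70% of percent inhibition, limit read from the data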
T cruzi inh: T. cruzi replication inhibition; 1.4% of 300,000 active; T. cruzi beta-gal in NIH3T3, luminescence, 90 h; AID 1885; inhibition, % (test concentration not listed);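 active means mean inhibition across valid replicates above about 55%, limit read from the data; inconclusive means mean below that limit but half or more replicates reach it; inactive means mean below it, under half of replicates reach it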;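 further: signal also drops with host cell toxicity which is not excluded here; higher percent means less beta-gal luminescence so fewer parasites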
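Test system: β-gal T. cruzi (Tulahuen C4) inside NIH/3T3 cells / Quantity: 5,000 cells/well / Measured by: luminescence from GalScreen with 0.05% NP40, read after 60 min / Medium: DMEM plus 2% FBS / Measure: parasite load inhibition, % / Reagent: Tulahuen C4 trypomastigotes, 5000/well / Schedule: co-culture of at least 90 h after 3 h attachment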
CSC inhib: blocks cancer stem cells. cancer stem cell-like cells viability, luminescence. inhibition, % at 7.5 µM. 1.1% of 300,000 active. AID 2717; in the data active means inhibition above about 75%; inconclusive means no clear call, values can overlap the other calls; tested in HMLE shEcad cells
NR3A LBD binder: modulates the human NR3A ligand-binding domain; NR3A LBD differential scanning fluorimetry, Tm shift; 0% = protein alone, 100% = glycine-bound protein; Tm shift relative to glycine control, % at 25 µM; 2.5% of 340,000 active;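 active means melting temperature shift of at least 10% of the positive control shift, at one fixed dose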
Beta cell apopt: blocks beta cell apoptosis | protection from apoptosis, % (no concentration beside the values) | 0.8% of 300,000 active | AID 435005 | INS-1E cytokine-induced death, ATP luminescence, 48 h; percent of positive-control rescue, neutral wells zero;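 active means Every replicate reaches about 75%, or at least half do and their mean reaches it too, limit read from the data; inconclusive means At least half of replicates reach the limit but their mean does not; inactive means Under half of replicates reach the limit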;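 further: higher means more ATP so stronger rescue from cytokine killing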
A number is an active result. Sampled rows, rich in hits. Any-hit rate of the full collection: about 6.7%.

How did COc1cc(/C=N/Nc2ccc(Cl)nn2)cc(OC)c1O do in these assays?
PREPL inh: inactive; T cruzi inh: inactive; CSC inhib: inactive; NR3A LBD binder: inactive; Beta cell apopt: inactive

How did Cc1cc(C)n2nc(-c3sccc3-n3cccc3)cc2n1 do in these assays?
PREPL inh: inactive; CHOP inhibitor: inactive; T cruzi inh: inactive; CSC inhib: inactive; NR3A LBD binder: 11; Beta cell apopt: inactive

How did CC(C)COc1ccc(C(=O)OC2CC(C)(C)OCC2CN(C)C)cc1 (centres undefined) do in these assays?
PREPL inh: inactive; CHOP inhibitor: 70.6; T cruzi inh: inactive; CSC inhib: inactive; NR3A LBD binder: inactive; Beta cell apopt: inactive

How did Oc1c(-c2cc(-c3ccco3)[nH]n2)ccc2ccccc12 do in these assays?
PREPL inh: inactive; CHOP inhibitor: 75; T cruzi inh: inactive; CSC inhib: inactive; NR3A LBD binder: 21; Beta cell apopt: inactive

Results for Cc1ccc(NS(=O)(=O)c2ccc(NC(=O)c3cccs3)cc2)cc1 ?
PREPL inh: inactive; CHOP inhibitor: 77; T cruzi inh: inactive; CSC inhib: inactive; NR3A LBD binder: 20; Beta cell apopt: inactive

What do the screens show for `O=[N+]([O-])c1cccc(-c2ccn[nH]2)c1`?
PREPL inh: inactive; CHOP inhibitor: inactive; T cruzi inh: inactive; CSC inhib: inactive; NR3A LBD binder: inactive; Beta cell apopt: inactive

Results for COc1ccccc1NC(=S)NC1CCC(CC2CCC(NC(=S)Nc3ccccc3OC)CC2)CC1 (centres undefined) ?
PREPL inh: inactive; CHOP inhibitor: inactive; T cruzi inh: inactive; CSC inhib: inactive; NR3A LBD binder: inactive

What do the screens show for `O=C(Cc1ccc(N2CCNC2=O)cc1)N1CCCC(Nc2ccc(F)c(F)c2)C1` (centres undefined)?
PREPL inh: inactive; T cruzi inh: inactive; CSC inhib: 83; NR3A LBD binder: inactive; Beta cell apopt: inactive

How did CCN(CC)c1ccc(Nc2nc(N3CCOCC3)c3ccccc3n2)cc1 do in these assays?
PREPL inh: inactive; CHOP inhibitor: 73.8; T cruzi inh: inactive; CSC inhib: inactive; NR3A LBD binder: inactive; Beta cell apopt: inactive

How did COc1ccc(Cc2nnc(N/N=C/c3ccc(O)cc3)[nH]c2=O)cc1OC do in these assays?
PREPL inh: inactive; CHOP inhibitor: 84; T cruzi inh: inactive; CSC inhib: 102; NR3A LBD binder: inactive; Beta cell apopt: 99

How did Cc1ccc(N=N/C(=C\O)C(=O)c2ccncc2)cc1 do in these assays?
PREPL inh: inactive; CHOP inhibitor: 89; T cruzi inh: inactive; CSC inhib: inactive; NR3A LBD binder: inactive; Beta cell apopt: inactive

How did Cc1nn(-c2ccccc2)c(C)c1/C=N/NC(=O)c1cc(C(C)(C)C)[nH]n1 do in these assays?
PREPL inh: inactive; CHOP inhibitor: inactive; T cruzi inh: inactive; CSC inhib: inactive; NR3A LBD binder: inactive; Beta cell apopt: inactive

What do the screens show for `O=C(NC1CCCCC1)C(c1ccncc1)N(Cc1ccccc1)C(=O)c1ccc(-c2ccccc2)[nH]1` (centres undefined)?
PREPL inh: inactive; CHOP inhibitor: inactive; T cruzi inh: 70; CSC inhib: inactive; NR3A LBD binder: inactive; Beta cell apopt: inactive

How did Cc1cccc(NC(=O)C2NC(=O)CC2c2ccccc2)c1C (centres undefined) do in these assays?
PREPL inh: inactive; CHOP inhibitor: inactive; T cruzi inh: inactive; CSC inhib: inactive; NR3A LBD binder: inactive; Beta cell apopt: inactive

What do the screens show for `COc1ccccc1N1CCN(C2CCN(C(=O)COc3ccccc3)CC2)CC1`?
PREPL inh: inactive; CHOP inhibitor: inactive; T cruzi inh: inactive; CSC inhib: inactive; NR3A LBD binder: inactive; Beta cell apopt: inactive

What do the screens show for `CCOC(=O)C1=C(C)NC(C)=C(C(=O)OC)C1c1cccc([N+](=O)[O-])c1` (centres undefined)?
PREPL inh: inactive; CHOP inhibitor: inactive; T cruzi inh: inactive; CSC inhib: inactive; NR3A LBD binder: inactive; Beta cell apopt: inactive

What do the screens show for `O=C(O)c1ccc(C(=O)Nc2ccc(F)cc2)cc1`?
PREPL inh: inactive; CSC inhib: inactive; NR3A LBD binder: inactive; Beta cell apopt: inactive

Results for Cc1cc(C(=O)CSc2nnc(-c3ccc(F)cc3)o2)c(C)n1CC1CCCO1 (centres undefined) ?
PREPL inh: inactive; CHOP inhibitor: 93; T cruzi inh: inactive; CSC inhib: inactive; NR3A LBD binder: inactive; Beta cell apopt: inactive

What do the screens show for `Cc1ccc(S(=O)(=O)Nc2ccccc2N=Cc2ccc([N+](=O)[O-])cc2[N+](=O)[O-])cc1`?
NR3A LBD binder: inactive

What do the screens show for `O=C(CN(C1CCCCC1)C1CCCCC1)N1CCc2ccccc2C1`?
PREPL inh: inactive; CHOP inhibitor: 87; T cruzi inh: inactive; CSC inhib: inactive; NR3A LBD binder: inactive; Beta cell apopt: inactive

What do the screens show for `COc1ccc(C(=O)NNC(=O)C(=O)NC2CCCCC2)cc1`?
PREPL inh: inactive; T cruzi inh: inactive; CSC inhib: inactive; NR3A LBD binder: inactive; Beta cell apopt: inactive
